Measured values from paper PMC3228909 (Journal of medicinal chemistry, 2011).
Values joined by “and” are separate entries in the source; they are usually repeats but may differ in a detail not shown here. Equal values may be shown once. Read-outs that look alike come from different tables or passages of the source.

Experiments:
[1] = target: Aβ plaques in postmortem human brain sections (Homo sapiens, UniProt P05067); experiment: In vitro autoradiography of postmortem human brain sections; type: binding
In short: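 Frozen postmortem brains (confirmed CAA, AD, control) cut at 20 µm. Sections incubated 1 h with the 18F-labelled test compound in 40% ethanol. Washes: saturated Li2CO3 in 40% ethanol (2 min, twice), then 40% ethanol (2 min, once), then a 30 s water rinse. Dried sections exposed to film for 12–18 h; developed images digitized.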

[2] = normal mice, iv, cited from earlier work
[3] = target: Aβ plaques in postmortem AD brain homogenates (Homo sapiens, UniProt P05067); type: binding
[4] = target: Aβ plaques in CAA brain sections (Homo sapiens, UniProt P05067); experiment: Thioflavin S fluorescent staining of neighboring CAA occipital brain sections
In short: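 Brain sections fixed in 10% neutral buffered formalin for 1 hr. Autofluorescence quenched with 0.05% KMnO4, then bleached in 0.2% K2S2O5/0.2% oxalic acid. Stained 3–5 min with 0.025% thioflavin S in 40% ethanol, differentiated in 50% ethanol. Imaged by fluorescence microscopy with a CCD digital camera.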

Chain of Aβ plaques in postmortem human brain sections (P05067 672-711 limits assumed): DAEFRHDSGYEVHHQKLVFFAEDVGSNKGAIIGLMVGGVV
Chain of Aβ plaques in postmortem AD brain homogenates (P05067 672-711 limits assumed): as above
Chain of Aβ plaques in CAA brain sections (P05067 672-711 limits assumed): as above

## CNc1ccc(/C=C/c2ccc(OCCOCCOCC[18F])nc2)cc1 [[^18F]5, [^18F]florbetapir f 18]
[1]; AD brain sections
  Autoradiographic labeling of brain sections: labeled intensely
[1]; healthy control (HC) brain sections
  Autoradiographic labeling of brain sections: very low labeling
[2]; 2 min post injection
  Biodistribution, Blood: 3.14 ± 0.69 % dose/gram
  Biodistribution, Bone: 1.43 ± 0.09 % dose/gram
  Biodistribution, Brain (brain uptake): 7.8 % dose/gram and 7.77 ± 1.70 % dose/gram
  Biodistribution, Kidney: 10.9 ± 2.63 % dose/gram
  Biodistribution, Liver: 21.5 ± 1.07 % dose/gram
  Biodistribution, Muscle: 1.06 ± 0.39 % dose/gram
[2]; 30 min post injection
  Biodistribution, Blood: 2.80 ± 0.44 % dose/gram
  Biodistribution, Bone: 1.22 ± 0.17 % dose/gram
  Biodistribution, Brain: 1.59 ± 0.22 % dose/gram
  Biodistribution, Kidney: 6.31 ± 0.58 % dose/gram
  Biodistribution, Liver: 12.9 ± 0.72 % dose/gram
  Biodistribution, Muscle: 1.78 ± 0.34 % dose/gram

## CNc1ccc(/C=C/c2ccc(OCCOCCOCCOCCOCCOCCOCC(COCCOCCOCCOCCOCCOCCOc3ccc(/C=C/c4ccc(NC)cc4)cn3)OCCF)nc2)cc1 [Compound 8c]
[3]
  Ki: 7.71 nM

## thioflavin S
[4]
  Fluorescent staining of brain sections compared with [18F]8a autoradiography: same labeling of the major blood vessels

## CNc1ccc(/C=C/c2ccc(OCCOCCOCCOCCOCCOCC(COCCOCCOCCOCCOCCOc3ccc(/C=C/c4ccc(NC)cc4)cn3)OCCF)nc2)cc1 [Compound 8b]
[3]
  Ki: 3.24 nM
